From ChEMBL document CHEMBL6134900 (J Med Chem, 2025)
Active and inactive are the calls of the source. No cut-off for these calls is given here.

What was measured:
[1] = system: NCI-H2030; assay: Antitumor activity against human NCI-H2030 cells harboring KRAS G12C mutant/SMARCA4 mutant assessed as cell growth inhibition incubated for 7 days by Incucyte S3 analysis; assay type: functional, cell-based; conditions: time 7.0 day
Method in brief: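 H2030 cells plated at 500 per well and grown overnight at 37 °C. Treated with 3-fold dilutions of sotorasib, test agent, or both. Confluency imaged every 4 h for 7 days on IncuCyte S3. Synergy scored as Bliss/Lowe consensus, >10 taken as synergy.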

[2] = molecular target: Transcriptional coactivator YAP1 (Homo sapiens) (UniProt P46937); assay: Induction of YAP1 phosphorylation at S109 residue in human H322 cells harboring SMARCA4 mutant at 1 uM incubated for 96 hrs by immunoblot analysis; assay type: cell-based; conditions: filed as activator
Transcriptional coactivator YAP1 (Homo sapiens), sequence (P46937 whole entry): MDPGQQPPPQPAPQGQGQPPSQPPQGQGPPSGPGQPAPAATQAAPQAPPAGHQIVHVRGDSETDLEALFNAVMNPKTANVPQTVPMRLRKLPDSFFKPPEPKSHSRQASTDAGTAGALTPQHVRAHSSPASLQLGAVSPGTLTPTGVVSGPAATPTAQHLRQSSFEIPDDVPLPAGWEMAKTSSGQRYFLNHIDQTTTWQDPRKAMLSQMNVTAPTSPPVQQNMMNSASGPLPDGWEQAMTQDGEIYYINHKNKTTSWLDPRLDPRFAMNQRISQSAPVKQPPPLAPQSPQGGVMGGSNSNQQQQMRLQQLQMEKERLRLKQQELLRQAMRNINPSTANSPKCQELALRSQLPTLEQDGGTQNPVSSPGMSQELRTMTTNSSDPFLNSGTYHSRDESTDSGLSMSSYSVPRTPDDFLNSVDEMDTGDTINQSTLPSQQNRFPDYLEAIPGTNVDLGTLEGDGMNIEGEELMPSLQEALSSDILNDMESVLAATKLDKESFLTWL

[3] = Drug concentration in CRBN I391V mutant mouse plasma at 10 mg/kg, po administered once daily for 3 days and measured at 24 hrs post last dose; assay type: ADME, organism-based; conditions: time 3 day
Method in brief: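 Oral dosing once daily for 3 days: 5–80 mg/kg in C57BL/6 mice, 10–80 mg/kg in CrbnI391V mice. Euthanized 24 h after last dose. Plasma drug level measured. Spleen SMARCA2 by Western blot against actin loading control, relative to vehicle.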

[4] = Drug metabolism in mouse liver microsomes assessed as Mono-oxygenation and hydrogenation mediated M1 metabolite formation at 10 uM incubated for 60 mins by LC-UV-HRMS analysis; assay type: ADME, Microsome; conditions: 1 h
Method in brief: (§1)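 Compound at 10 μM incubated with mouse liver microsomes at 37 °C for 60 min. Metabolites detected by LC-UV-HRMS, structures proposed from MS and MS2 data, and each metabolite given as a percentage.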

[5] = molecular target: T1, Protein cereblon/SWI/SNF-related matrix-associated actin-dependent regulator of chromatin subfamily A member 2 (Homo sapiens, UniProt P51531+Q96SW2); assay: PROTAC activity at CRBN/SMARCA2 in human H322 cells harboring SMARCA4 mutant assessed as induction of SMARCA2 degradation at 1 uM in presence of Gen-1 by immunoblot analysis; assay type: cell-based
[6] = Toxicity in immunocompromised mouse xenografted with human NCI-H1568 cells assessed as drug tolerance at 80 mg/kg, administered once daily for 21 days; assay type: organism-based; conditions: in vivo, 504 h, time 21 day
[7] = Drug metabolism in mouse liver microsomes assessed as Mono-oxygenation mediated M2 metabolite formation at 10 uM incubated for 60 mins by LC-UV-HRMS analysis; assay type: ADME, Microsome; conditions: 1 h; method in brief: as §1
[8] = In vivo PROTAC activity at CRBN/SMARCA2 in female athymic nude mouse xenografted with human NCI-H2030 cells harboring SMARCA4 mutant assessed as SMARCA2 degradation at 5 mg/kg, po administered once daily via gavage for 17 days by Western blotting analysis relative to control; assay type: functional; conditions: time 17 day
Method in brief: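 H2030 cells (10 × 10^6, PBS/Matrigel 1:1) implanted subcutaneously in the flank of female nude mice. Randomised below 200 mm3. 5 mg/kg or vehicle given by oral gavage once daily for 17 days in 10% DMSO/40% PEG300/1% Tween-80/49% saline. Tumours collected 24 h after dosing. SMARCA2 measured by Western blot against β-actin, relative to vehicle.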

[9] = system: NCI-H2030; assay: Synergistic antitumor activity against human NCI-H2030 cells harboring KRAS G12C mutant/SMARCA4 mutant assessed as inhibition of colony formation incubated for 8 days in presence of sotorasib by clonogenic growth assay; assay type: functional, cell-based; conditions: time 8.0 day
Method in brief: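 H2030 clonogenic assay over 8 days with 2-fold dilutions of sotorasib, test agent, or both. Crystal violet staining, total colony area normalized. Synergy scored as Bliss/Lowe consensus, >10 taken as synergy.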

[10] = molecular target: T1, Protein cereblon/SWI/SNF-related matrix-associated actin-dependent regulator of chromatin subfamily A member 2; assay: PROTAC activity at CRBN/SMARCA2 in human H322 cells harboring SMARCA4 mutant assessed as induction of SMARCA2 degradation at 0.1 uM in presence of pomalidomide by immunoblot analysis; assay type: cell-based
[11] = system: HCC515; assay: Antitumor activity against human HCC515 cells harboring SMARCA4 mutant xenografted in female athymic nude mouse assessed as tumor growth inhibition at 5 mg/kg, po administered once daily via gavage for 19 days relative to control; assay type: functional; conditions: HCC515, 456 h, time 19 day, read-out: TGI
Method in brief: (§2)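 Cells (H1568 2 × 10^6, H2023 10 × 10^6, HCC515 5 × 10^6) in PBS:Matrigel 1:1, 200 μL, injected subcutaneously into flanks of 6–8-week-old females. Randomized at mean tumor volume 60 mm3 (H1568) or <200 mm3 (others). Dosed in 0.5% methylcellulose + 0.2–1% Tween-80, sonicated on ice. Caliper tumor volume and body weight tracked, mean ± SEM.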

[12] = system: NCI-H2030; assay: Antitumor activity against human NCI-H2030 cells harboring SMARCA4 mutant xenografted in female athymic nude mouse assessed as tumor growth inhibition at 5 mg/kg, po administered once daily via gavage for 17 days relative to control; assay type: functional; conditions: NCI-H2030, 408 h, time 17 day, read-out: TGI
Method in brief: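 10 × 10^6 H2030 cells in PBS:Matrigel 1:1, 200 μL, injected subcutaneously into flanks of 6–8-week-old females. Randomized at mean tumor volume <200 mm3. Oral gavage once daily in 10% DMSO, 40% PEG300, 1% Tween-80, 49% saline. Caliper tumor volume and body weight monitored, mean ± SEM.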

[13] = Antitumor activity against human NCI-H2023 cells harboring SMARCA4 mutant xenografted in female athymic nude mouse assessed as tumor growth inhibition at 5 mg/kg, po administered once daily via gavage for 19 days relative to control; assay type: functional; conditions: NCI-H2023, 456 h, time 19 day, read-out: TGI; method in brief: as §2
[14] = molecular target: T1, Protein cereblon/SWI/SNF-related matrix-associated actin-dependent regulator of chromatin subfamily A member 2; assay: PROTAC activity at CRBN/SMARCA2 in human H322 cells harboring SMARCA4 mutant assessed as induction of SMARCA2 degradation at 0.1 uM in presence of bortezomib by immunoblot analysis; assay type: cell-based
[15] = Half life in male CD-1 (ICR) mouse at 25 mg/kg, po measured up to 24 hrs by LC-MS/MS analysis; assay type: ADME, organism-based; conditions: in vivo
Method in brief: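 Single 25 mg/kg dose. IP vehicle was 5% DMSO/5% solutol/90% water at 1.25 mg/mL, final pH 4.39, clear solution. Oral vehicle was 0.5% methylcellulose/0.2% Tween 80 in water, opaque suspension. Plasma sampled at 0.25, 0.5, 1, 2, 4, 8 and 24 h. Plasma protein-precipitated with internal standard in acetonitrile, then LC-MS/MS. n = 3 mice per time point, mean.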

[16] = In vivo PROTAC activity at CRBN/SMARCA2 in female athymic nude mouse xenografted with human HCC515 cells harboring SMARCA4 mutant assessed as SMARCA2 degradation at 5 mg/kg, po administered once daily via gavage for 19 days by Western blotting analysis relative to control; assay type: functional; conditions: time 19 day
Method in brief: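 Female nude mice aged 6–8 weeks carried subcutaneous flank xenografts in PBS/Matrigel 1:1: H2023 at 10 × 10^6 cells or HCC515 at 5 × 10^6 cells. Randomised below 200 mm3. 5 mg/kg or vehicle given by oral gavage once daily for 19 days in 0.5% methylcellulose with Tween-80 (0.2% for H2023, 1% for HCC515). Tumours collected 24 h after dosing. SMARCA2 measured by Western blot against β-actin, relative to vehicle.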

[17] = Drug metabolism in mouse liver microsomes assessed as mono-oxygenation and N-dealkylation mediated M2 metabolite formation at 10 uM incubated for 60 mins by LC-UV-HRMS analysis; assay type: ADME, Microsome; conditions: 1 h; method in brief: as §1

## Nc1nnc(-c2ccccc2O)cc1N1CCN(Cc2ccc(N3CCC(CN4CCN(c5ccc6c(c5)C(=O)N(C5CCC(=O)NC5=O)C6=O)CC4)CC3)c(F)c2)CC1 (configuration not stated)
[1]
  Activity: Active; Minimal Inhibition Observed
[2]
  Activity: Active
[3]
  concentration at 72 h: 1 µM
[4]
  Drug metabolism: metabolite_detected
[5]
  Activity: inactive
[6]
  Activity: Non-toxic
[7]
  Drug metabolism: metabolite_detected

## Nc1nnc(-c2ccccc2O)cc1N1CCN(Cc2ccc(N3CCN(CCOc4cccc5c4C(=O)N(C4CCC(=O)NC4=O)C5=O)CC3)c(F)c2)CC1 (configuration not stated)
[8]
  Activity: 40%
[9]
  Activity: Active
[10]
  Activity: inactive
[11]
  inhibition in vivo at 5 mg/kg: 48.8%
[12]
  inhibition in vivo at 5 mg/kg: 93.4%
[13]
  inhibition in vivo at 5 mg/kg: 62.5%
[14]
  Activity: inactive
[15]
  t1/2: 6 h
[16]
  Activity: 96%
[17]
  Drug metabolism: metabolite_detected
